# iPSC survival up: enhancers of single-cell hiPSC survival, primary screen, ATPlite luminescence; 100% = ROCK inhibitor wells, 0% = DMSO; survival enhancement, % at 20 µM; 360,000 compounds, 0.044% hits; in the data active = survival enhancement above about 18%;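 note: cells exposed to compounds for 16 hours before the ATP read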
# CRFBP-R2 block: antagonists of CRF-BP/CRF-R2 complex, primary screen, cell-based, HEK293, calcium dye fluorescence, uHTS; CRF-induced calcium fluorescence; inhibition, % at 11.8 µM; 350,000 compounds, 0.59% hits;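 active = inhibition of the ligand-induced calcium signal above about 50% at the single tested concentration, limit read from the data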
# UCH37 DUB inh: inhibitors of human UCH37 deubiquitinase, primary screen, biochemical, Ub-AMC cleavage, fluorescence; purified proteasome/UCH37; inhibition, % (concentration not given with the values); 330,000 compounds, 0.33% hits;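 active = mean inhibition over replicate wells above about 20%, limit read from the data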
# Target sequence (Q9Y5K5 whole entry, looked up): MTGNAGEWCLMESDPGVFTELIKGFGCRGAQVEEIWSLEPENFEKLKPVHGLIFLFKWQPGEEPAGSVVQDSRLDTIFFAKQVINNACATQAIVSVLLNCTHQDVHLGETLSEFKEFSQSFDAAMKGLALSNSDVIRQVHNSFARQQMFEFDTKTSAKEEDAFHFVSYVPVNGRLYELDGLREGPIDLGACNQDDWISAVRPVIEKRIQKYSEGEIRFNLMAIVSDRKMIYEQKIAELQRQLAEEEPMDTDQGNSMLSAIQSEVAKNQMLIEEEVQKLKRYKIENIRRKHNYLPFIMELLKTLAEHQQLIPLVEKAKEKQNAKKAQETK
#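 System: Proteasome-associated human UCH37 deubiquitinase; Input: 0.15 nM proteasome in added enzyme buffer; Also added: Ub-AMC substrate from 1 µM stock; Incubation: 30 min compound-proteasome preincubation then 25 min substrate reaction, room temperature; Detection: fluorescence, ex 355 nm, em 460 nm; Read-out: % inhibition of Ub-AMC cleavage fluorescence; Benchmarks: no-proteasome and no-compound wells.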
# Cardio protect: cardioprotection against H2O2-induced cell death, primary screen, uHTS, H9c2 cells, ATPLite luminescence | AID 588492, 2011 | 360,000 compounds, 0.63% hits | H9c2 cardiomyocytes, H2O2 injury protection, 2 h | protection from H2O2 cell death, % at 20 µM;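 active = compounds giving at least 50% protection of heart cells from peroxide-induced death in the single-dose screen, raw or plate-pattern-corrected value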
# MIN6 prolif: inducers of MIN6 beta-cell proliferation, primary screen, ATP luminescence, uHTS. proliferation, % at 10 µM. 330,000 compounds, 0.29% hits. AID 2380, 2010. MIN6 cells proliferation, ATPlite luminescence, 48 h; cells starved in 0.2% serum; 100% = growth in 10% serum;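 active = compounds whose signal lies at least 3.5 SD above the mean of all wells on their plate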
# CRFR2-BP ag: agonists of CRF-BP/CRF-R2 complex, primary screen, cell-based, HEK293, calcium dye fluorescence, uHTS | CRF-binding protein / CRF receptor 2 complex (human) | calcium dye fluorescence (FLIPR); percent of saturating CRF peptide response | 350,000 compounds, 0.46% hits | activation, % at 13.2 µM;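 active = activation of at least 50%, plus an integration ratio under a set limit after plate pattern correction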
# Hits are given with their value; i = inactive; nt = no result given. An excerpt weighted towards active compounds, which were near 2.1% of everything screened.
SMILES,iPSC survival up,CRFBP-R2 block,UCH37 DUB inh,Cardio protect,MIN6 prolif,CRFR2-BP ag
CCNc1nc(NCC)nc(NN=Cc2ccc(O)c(O)c2)n1,nt,nt,i,nt,nt,nt
COc1ccc(N(CC(=O)N/N=C/c2ccco2)S(=O)(=O)c2ccccc2)cc1Cl,i,i,nt,i,i,i
Cc1ccccc1CC1S/C(=N/N=Cc2ccco2)NC1=O (stereo not drawn),nt,nt,i,nt,nt,nt
Cc1cc2c(N=O)c(NO)ccc2[nH]1,i,i,i,57,i,i
CCn1c(SCC(=O)NN=C/C(C)=C\c2ccco2)nnc1-c1ccccc1,nt,nt,i,nt,nt,nt
CCc1n[nH]c(=S)n1N=Cc1ccc(NC(C)=O)cc1,nt,nt,i,nt,nt,nt
CCN1CCN(c2ccc(S(=O)(=O)N3CCOCC3)cc2NC(=O)c2cc(Cl)nc3ccccc23)CC1,i,82,i,i,i,i
CC(=NNC(=O)c1ccc(Cl)cc1Cl)c1cccnc1,nt,nt,i,nt,nt,nt
COc1ccc(CCNC(=O)CC(C)=NNC(=O)COc2ccc(C)cc2Br)cc1OC,nt,nt,i,nt,nt,nt
Nc1nnnn1/N=C/c1cc(Cl)ccc1O,i,i,nt,i,i,i
O=C(NN=Cc1cccnc1)C1CCCCC1,nt,nt,i,nt,nt,nt
CC1C(=O)NN=C1C(=O)NN=Cc1ccco1 (stereo not drawn),nt,nt,i,nt,nt,nt
CCCCc1ccc(N/C(N)=N/c2nc(C)cc(C)n2)cc1,i,i,nt,i,i,101.9
O=C(NN=Cc1cccnc1)c1ccccc1Br,nt,nt,i,nt,nt,nt
COc1cc2cc(-c3ccc(O)cc3O)nc(C)c2cc1OC,i,i,i,71,i,i
O=C(NCCN1CCOCC1)c1cnn2c(-c3ccccc3)cc(-c3ccccc3)nc12,i,i,i,79,i,i
O=C(NC(C(=O)N/N=C/c1ccncc1)c1n[nH]c(=O)c2ccccc12)c1ccccc1 (stereo not drawn),i,i,nt,i,i,i
C=CCc1cccc(/C=N/NC(=O)CCC(=O)Nc2ccc(F)cc2)c1O,i,i,nt,57,i,i
Cn1c(=O)n(N=Cc2ccccc2)c2ccccc21,nt,nt,i,nt,nt,nt
Cc1ccc(Nc2nc(-c3c(C)nc4ccccn34)cs2)cc1,i,66,i,i,i,i
O=C(Nc1nnc(-c2ccccc2Cl)o1)c1nc2ccccc2s1,i,i,i,i,i,140
C=CCN1C(=O)/C(=C2/Sc3ccccc3N2C)SC1=Nc1ccccc1C,i,i,i,i,i,i
COc1cc(-c2cc3nc(NCCc4ccc(S(N)(=O)=O)cc4)ccn3n2)cc(OC)c1OC,i,nt,nt,86,nt,nt
COc1cccc(C(=O)Nc2cccc(-c3nnc(-c4ccco4)o3)c2)c1,i,i,i,113,i,i
O=C(Nc1cc(Br)c(O)c(Br)c1)c1cccc(NC(=O)c2ccco2)c1,i,i,i,i,i,i
SMILES,iPSC survival up,CRFBP-R2 block,UCH37 DUB inh,Cardio protect,MIN6 prolif,CRFR2-BP ag
COc1ccccc1NC(=O)/C(C#N)=C/c1ccc(OCCN2CCOCC2)c(OC)c1,i,i,i,i,i,i
CC(C)(C)OC(=O)NCCCCCNC(=O)c1[nH]cnc1C(=O)Nc1cc(Br)ccc1F,i,i,nt,64,nt,i
S=c1[nH]nc2ccc3ccccc3n12,i,nt,nt,i,nt,nt
O=C(O)c1cccc(N/C(=N\S(=O)(=O)c2ccccc2)c2ccccc2)c1,i,84.4,nt,i,i,i
Cc1cc(C)c(OCC(=O)NN=Cc2ccco2)c(C)c1,nt,nt,i,nt,nt,nt
CCOC(=O)c1nc(N2CCN(C(=O)OCC)CC2)c2c3c(sc2n1)CCCC3,i,i,i,62,i,i
O=C(Nc1cccc(-c2nc3ccccc3s2)c1)c1cc(-n2cnnc2)ccc1Cl,i,i,i,76,i,i
O=C(NCCc1cccnc1)C1CCC(=O)N(Cc2ccc(Cl)cc2)C1 (stereo not drawn),i,104,i,i,i,i
CN(Cc1ccccc1)C(=O)c1cccc(NC(=O)Cc2ccc(NC(=O)C3CCCN(C(=O)CCc4ccccc4)C3)cc2)c1 (stereo not drawn),i,57,nt,i,nt,i
CC(C)OCCCNC(=O)c1c(N)n(N=Cc2ccccn2)c2nc3ccccc3nc12,nt,nt,i,nt,nt,nt
CN(C)c1ccc(/C=C/c2ccncc2)cc1,i,i,i,i,nt,173
O=C(c1ccoc1)N1CCN(c2cc(-c3ccccc3)nc3cc(-c4ccc(Br)cc4)nn23)CC1,i,i,nt,i,nt,i
Cc1ccc(C(=O)Nc2nnc(-c3ccco3)o2)cc1C,i,51,i,i,i,i
O=S(=O)(NCc1ccccc1)c1ccc(F)cc1Br,i,i,i,i,i,i
Nc1ccc2c3c(cccc13)-c1ccccc1-2,i,i,i,i,nt,197
Cc1cccc(Cn2cc(/C=C/[N+](=O)[O-])c3ccccc32)c1,i,i,i,i,i,i
O=C(NC(C(=O)N/N=C/c1cccnc1)c1n[nH]c(=O)c2ccccc12)c1ccccc1 (stereo not drawn),i,i,nt,i,i,96
CCc1noc(C)c1C(=O)N1CCSC1=Nc1cccc(Cl)c1C,i,71,nt,i,i,i
CCOc1cc(C=Nn2c(C)nnc2C)ccc1O,nt,nt,i,nt,nt,nt
COc1cc(/C=C2\SC(=S)N(CCC(=O)Nc3ccccc3)C2=O)cc(OC)c1OC,i,i,i,i,i,i
COc1cc(C=NNC(=O)CCN2CCN(c3ccccc3)CC2)cc(OC)c1OC,nt,nt,i,nt,nt,nt
c1cncc(-c2cn(C[C@H]3CC[C@H](Cn4cc(-c5cccnc5)nn4)O3)nn2)c1,i,i,i,i,nt,i
Cc1cc(=O)[nH]c(NN=C2CCCC/C2=C\c2ccccc2)n1,nt,nt,i,nt,nt,nt
CC(CC(=O)Nc1ccc2c(c1)OCCO2)=NNC(=O)COc1cccc(C)c1,nt,nt,i,nt,nt,nt
CC1=C(N2CCCCC2)CCC1=O,i,i,33,i,i,i
CN(/N=C/c1ccc(-c2ccc([N+](=O)[O-])cc2)o1)c1ccccc1,i,i,nt,i,i,79
COc1ccccc1NC(=S)NC(=O)Cc1ccc(Cl)cc1,i,i,i,i,i,63

# Source: PubChem
